One data set deals with HCT-116. Put plainly: Antiproliferative activity against human HCT116 cells after 72 hrs. The data set is classed as functional.
Data set [1] can be described thus: Log D at pH 7 by HPLC. Type of data set: physicochemical. The following applies: buffer.
The nature of data set [2]: Aqueous solubility at pH 7 by HPLC. The data set is classed as physicochemical. The following applies: buffer. The method in brief: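 A 200 µM sample in PBS-buffered water at pH 7 was agitated 24 h at room temperature and then filtered. A 100 µM reference was fully dissolved in MeOH:MeCN:DMSO (8:1:1). Both were run by the same high-throughput HPLC method, and the peak areas were compared to give the dissolved concentration. The assay caps at 200 µM.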

Converted amounts (≈) assume the structure as drawn.

The source of these data is ChEMBL document CHEMBL1142361, “Phenylglycine and phenylalanine derivatives as potent and selective HDAC1 inhibitors (SHI-1)” (Bioorg Med Chem Lett, 2008).

In the data set with HCT-116, `NC(=O)[C@@H](N)c1ccc(C(=O)Nc2cc(-c3cccs3)ccc2N)cc1` returned an Activity of 510 nM.

Take `CN(C)C(=O)C(N)c1ccc(C(=O)Nc2cc(-c3cccs3)ccc2N)cc1` (stereo unspecified): the Activity in the data set on HCT-116 amounted to 420 nM.

Turning to `NC(=O)[C@@H](N)Cc1ccc(C(=O)Nc2cc(-c3cccs3)ccc2N)cc1`, the Activity in the data set with HCT-116 was 260 nM.

`Nc1ccc(-c2cccs2)cc1NC(=O)c1ccccc1`: the logD (as a rule, lipophilicity at a set pH, counting ionised and neutral species) in data set [1] is 2.7. In addition, in the data set with HCT-116, the Activity stood at 720 nM.

In data set [1], `NC(=O)C(N)c1ccc(C(=O)Nc2cc(-c3cccs3)ccc2N)cc1` (stereo unspecified) showed a logD of 1.49. In addition, in the data set with HCT-116, the Activity is reported as 350 nM. Also, the solubility – broadly, the concentration that dissolves in the medium under given conditions – in data set [2] is 185 µM (≈ 67.8 µg/mL).

In the case of `CNC(=O)[C@H](N)c1ccc(C(=O)Nc2cc(-c3cccs3)ccc2N)cc1`, the Activity with HCT-116 is given as 420 nM.

In the data set with HCT-116, `CNC(=O)[C@@H](N)c1ccc(C(=O)Nc2cc(-c3cccs3)ccc2N)cc1` gave an Activity of 480 nM.

`Nc1ccc(-c2ccccc2)cc1NC(=O)c1ccccc1`: in the data set with HCT-116, the Activity is 1700 nM.
